Only some compounds are listed: those with a hit (about 1.5% of all), similar ones and a draw of the others.
CCR6 antag = antagonists of human CCR6 receptor; P51684; CHO-K1 CCR6 PathHunter beta-arrestin, luminescence, CCL20-stimulated; inhibition, % at 20 µM; 0.49% of 340,000 active; AID 493098;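 active = compounds whose inhibition of the agonist-driven luminescence signal at 20 µM reaches about 50%, limit read from the data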;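 note: cells stimulated with CCL20 at 14 nM final; plate controls were DMSO with CCL20 for no effect and DMSO without agonist for full effect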
Target sequence (P51684 whole entry, looked up): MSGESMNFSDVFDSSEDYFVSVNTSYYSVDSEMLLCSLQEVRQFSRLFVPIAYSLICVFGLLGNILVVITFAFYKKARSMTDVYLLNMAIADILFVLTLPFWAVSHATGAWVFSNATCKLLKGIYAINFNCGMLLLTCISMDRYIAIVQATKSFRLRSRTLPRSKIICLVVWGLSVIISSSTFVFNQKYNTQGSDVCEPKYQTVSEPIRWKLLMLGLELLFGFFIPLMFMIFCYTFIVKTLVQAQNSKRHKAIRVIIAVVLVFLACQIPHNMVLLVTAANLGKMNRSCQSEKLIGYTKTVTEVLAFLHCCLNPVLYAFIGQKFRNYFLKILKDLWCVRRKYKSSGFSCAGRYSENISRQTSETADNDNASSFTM
APJ antag = blocks the human apelin receptor APJ. P35414. CHO-K1 APJ beta-arrestin complementation, luminescence. inhibition, % at 20 µM. 0.32% of 330,000 active. AID 2521;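 active = inhibition above about 40% at 20 µM, limit read from the data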;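 note: cells challenged with 10 nM apelin-13 agonist together with compound; plate controls were apelin-13 plus DMSO wells for no effect and DMSO wells lacking apelin-13 for full effect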
APJ agonist = activates the human apelin receptor APJ | P35414 | 0.11% of 330,000 active | CHO-K1 APJ PathHunter beta-arrestin, luminescence; 0% DMSO wells, 100% apelin | activation, % at 20 µM;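 active = activation more than six SD over the plate average, tested at 20 µM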;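 note: 0% = DMSO alone and 100% = apelin-13 at 10 nM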
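Test system – PathHunter CHO-K1 APJ (AGTRL-1) beta-arrestin reporter cells · Input – 1000 cells/well · Compound – single test compound dose, 20 µM final, 1% DMSO · Times – compound stimulation 90 min at 25 °C, detection 60 min · Technique – beta-gal luminescence · Read-out basis – APJ–arrestin association signal · Control set – negative DMSO alone, positive Apelin-13 at 10 nM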
EBI2 antag = EBI2 (human) antagonism | 0.81% of 360,000 active | P32249 | inhibition, % at 5 µM | EBI2 beta-arrestin recruitment, luminescence, 7a,25-OHC stimulated; in the data active = inhibition above about 38%;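 note: enzyme fragment complementation signal reports receptor beta-arrestin coupling in cells; 0% = agonist plus DMSO wells and 100% = wells without agonist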
hiPSC survival = increases survival of single human iPS cells. 0.044% of 360,000 active. AID 602274. hiPSC single-cell survival, ATPlite luminescence; 100% = ROCK inhibitor wells, 0% = DMSO. survival enhancement, % at 20 µM; in the data active = survival enhancement above about 18%;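 note: cells exposed to compounds for 16 hours before the ATP read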
CXCR6 block = blocks human CXCR6 beta-arrestin recruitment | 0.36% of 360,000 active | inhibition, % at 20 µM | AID 602244 | CHO-K1 PathHunter CXCR6 beta-arrestin, luminescence; in the data active = inhibition above about 34%, passing the limit was not always enough;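 note: antagonist mode with CXCL16 agonist at 10 nM final; 0% = 10 nM CXCL16 with DMSO and 100% = unstimulated wells without agonist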
EBI2 conf = confirmation of human EBI2 receptor antagonists; inhibition, % at 5 µM; AID 651997; EBI2 beta-arrestin luminescence, 7a,25-OHC antagonism; 29% of 2,400 active; shares compounds with EBI2 antag;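 active = inhibition of at least 50%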
EBI2 ag = counter-screen for EBI2 antagonists: EBI2 agonist activity. 2,400 tested, under 10 active. AID 652000. EBI2-expressing cells, agonist mode, luminescence, 60 min; 0% vehicle, 100% 7α,25-dihydroxycholesterol control. shares compounds with EBI2 antag. activation, % at 5 µM;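 active = activation of at least 50%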
bGal counter = inhibits E. coli beta-galactosidase, counter-screen for EBI2 antagonists. purified beta-galactosidase, luminescent Galacton Star, 15 min. AID 652176. shares compounds with EBI2 antag. inhibition, % at 5 µM. 1% of 2,400 active;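 active = replicate-average signal at least 3 plate SD below neutral wells, shown as high inhibition, flagging enzyme-inhibiting false positives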;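 note: 0% = DMSO wells with enzyme and 100% = wells lacking enzyme; higher means stronger loss of beta-gal luminescence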
* = called active by the depositor; · = no result shown.

SMILES	CCR6 antag	APJ antag	APJ agonist	EBI2 antag	hiPSC survival	CXCR6 block	EBI2 conf	EBI2 ag	bGal counter
COC(=O)COc1ccc(C(=O)Cn2c(NCCCO)nc3ccccc32)cc1	5	-12	0	-7	0	4	·	·	·
CC(=O)NCCc1ccc(C(=O)CSc2nnc(C3CC3)n2C2CC2)cc1	2	-10	-2	-5	1	-1	·	·	·
COCCOc1ccc(C(F)(F)F)cc1NC(=O)COC(=O)Cc1c[nH]c2ccccc12	11	0	2	82*	-1	-2	34	1	4
Cn1c(CC(=O)Nc2ccccc2F)nnc1SCC(=O)Nc1nccs1	3	9	1	8	0	-11	·	·	·
COc1ccc(C(=O)N2CCC(C(=O)N3CCN(c4ccccc4)CC3)CC2)cc1	15	-17	-2	22	0	11	·	·	·
COc1ccc(OCC(O)CN2CCN(c3ccc(Cl)cc3)CC2)cc1 (stereo not drawn)	-6	-9	-4	47*	0	-4	34	-1	-7
O=C(COC(=O)C1=COCCO1)Nc1ccc([N+](=O)[O-])cc1C(F)(F)F	7	-2	-1	-8	0	-12	·	·	·
COc1ccccc1CCNC(=O)c1cccc(NC(=O)CC2SC(N3CCCCC3)=NC2=O)c1 (stereo not drawn)	10	·	·	9	-3	2	·	·	·
Cc1ccc(NC(=O)CN(Cc2ccco2)Cc2ccccc2O)cc1C	18	9	0	20	1	8	·	·	·
CCCCCCn1c(N2CCN(c3cccc(Cl)c3)CC2)nc2c1c(=O)[nH]c(=O)n2C	10	18	-3	36*	6	11	19	0	5
C/C=C\C=C\C(=O)N1CC2(CC(c3cccc(NC(=O)COc4ccc(Cl)cc4)c3)=NO2)C[C@H]1C(N)=O (stereo partly drawn)	-4	-38	9	48*	2	-8	47	1	5
O=C(NCc1ccc(F)cc1)N1CCN(S(=O)(=O)c2ccccc2F)CC1	-9	-5	-2	13	0	-4	·	·	·
CC12CCC(O)CC1=CCC1C2CCC2(C)c3[nH]ncc3CC12 (stereo not drawn)	1	·	·	-1	0	-6	·	·	·
COc1cccc(/C=C/C(=O)N2CCN(c3ccccn3)CC2)c1	8	0	-7	75*	0	1	48	-1	-13
CN(C(=O)CN1C(=O)c2cccc(N)c2C1=O)C1CCCCC1	5	-29	-2	-7	-2	-1	·	·	·
Cc1cc(NC(=O)CN2CC(C)OC(C)C2)n(-c2nc3ccccc3s2)n1 (stereo not drawn)	8	21	-1	18	-1	4	·	·	·
COc1ccc(-c2nc(N)ncc2-c2ccc(OC)c(OC)c2)c(O)c1	4	10	-1	57*	0	1	27	0	-6
Cc1ccc(NC(=O)CCNS(=O)(=O)c2ccc3c(c2)CCC(=O)N3)cc1	3	0	-6	-1	-1	-4	·	·	·
CC(C)Oc1cc(F)ccc1-c1cc(C(=O)Nc2ccc(C(C)C)cc2)[nH]n1	·	·	·	54*	-2	3	47	1	1
O=C(NCCOc1ccc(Cl)cc1)C1CCCCC1	11	-2	-2	61*	-1	-6	30	0	11
COc1ccccc1C(=O)N=Nc1c(O)[nH]c2ccc([N+](=O)[O-])cc12	19	·	·	2	-1	2	·	·	·
CN(C)S(=O)(=O)N1CCN(CC(O)COc2ccc3cc(Br)ccc3c2)CC1 (stereo not drawn)	-7	1	2	85*	-4	-14	67*	1	9

Compound activity (PubChem BioAssay)
